# Screening results as filed in PubChem BioAssay.
# An excerpt weighted towards active compounds, which were near 2.6% of everything screened.
# Rev-erbA mod: modulators of human Rev-erb alpha DNA binding; Rev-erbα–FITC-DNA binding, fluorescence polarization, 90 min; 370,000 tested, 0.79% active; activity, % at 10 µM; AID 1259318;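 active = activity above about 14%, limit read from the data; passing the limit was not always enough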
# Target sequence (P20393 whole entry, looked up): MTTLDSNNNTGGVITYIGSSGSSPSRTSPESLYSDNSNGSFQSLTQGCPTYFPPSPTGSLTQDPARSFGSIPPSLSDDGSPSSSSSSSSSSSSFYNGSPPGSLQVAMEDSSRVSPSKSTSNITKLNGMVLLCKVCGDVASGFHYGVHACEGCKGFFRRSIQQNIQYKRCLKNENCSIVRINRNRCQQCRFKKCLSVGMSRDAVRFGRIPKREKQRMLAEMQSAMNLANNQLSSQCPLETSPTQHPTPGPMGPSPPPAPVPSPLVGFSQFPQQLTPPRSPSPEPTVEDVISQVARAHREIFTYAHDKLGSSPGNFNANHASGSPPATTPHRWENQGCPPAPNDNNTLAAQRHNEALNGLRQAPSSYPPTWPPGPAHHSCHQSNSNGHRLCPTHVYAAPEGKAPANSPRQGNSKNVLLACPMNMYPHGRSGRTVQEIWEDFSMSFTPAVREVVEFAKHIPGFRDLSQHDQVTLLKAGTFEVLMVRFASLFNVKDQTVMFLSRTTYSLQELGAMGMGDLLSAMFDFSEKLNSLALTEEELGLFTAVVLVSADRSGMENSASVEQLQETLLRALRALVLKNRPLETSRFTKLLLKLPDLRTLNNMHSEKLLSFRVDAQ
# NR2E3 ag-1: activates human NR2E3 receptor | Q9Y5X4 | CHO-S Gal4-NCOR/VP16-NR2E3 two-hybrid, luciferase | inhibition of corepressor binding, % at 3.98 µM | 360,000 tested, 0.35% active;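 active = inhibition above the mean of all tested compounds plus 3 SD, cut at about 70% in these data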;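 also: higher means lower luciferase signal from less NR2E3 corepressor binding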
# NR2E3 ag-2: agonists of human nuclear receptor NR2E3; Q9Y5X4; GST-NR2E3/biotin-RetCOR TR-FRET, 1536-well; inhibition of corepressor binding, % at 4.78 µM; 320,000 tested, 0.12% active; AID 2300;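 active = percent inhibition above the cutoff of mean plus 3 SD of all tested compounds, set per screening campaign, cut at about 20% in these data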
#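 System: GST-tagged NR2E3 plus biotinylated RetCOR corepressor; Buffer or medium: pH 7.5 Tris-based buffer; Probe or stimulus: RetCOR corepressor, biotinylated, 7 nM; Doses: compound at 4.8 µM, single dose; Schedule: 5 h incubation at 4 °C; Technique: time-resolved FRET; Evaluation: percent inhibition of TR-FRET ratio; Replication: one well per compound, singlicate testing.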
# PG9 Ab binder: small molecules binding HIV-1 gp120 antibody PG9; TR-FRET gp120-PG9 antibody binding; inhibition, % at 6.7 µM; 360,000 tested, 0.43% active; AID 624416; in the data active = inhibition above about 8.5%
# rCAG binder: molecules binding r(CAG) RNA repeats | r(CAG) RNA repeat, TO-PRO-1 dye displacement fluorescence | inhibition, % at 3 µM | 370,000 tested, 1.3% active;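 active = inhibition above the plate cutoff, the mean of all test compounds on that plate plus 3 SD, cut at about 35% in these data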;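 also: higher means more dye released from RNA so lower well fluorescence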
# rCAG binder conf: r(CAG) RNA repeat binding, confirmation; shares compounds with rCAG binder; TO-PRO-1 dye displacement fluorescence; inhibition, % at 3 µM; 4,300 tested, 70% active;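 active = inhibition above a per-plate cutoff, the mean inhibition of sample wells plus 3 SD, cut at about 35% in these data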;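 also: loss of TO-PRO-1 fluorescence as compound displaces dye from 1x1 AA loop RNA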
# dCAG dye counter: DNA CAG dye complex inhibition counter-screen. d(CAG) DNA oligo TO-PRO-1 dye displacement, fluorescence. 4,300 tested, 94% active. shares compounds with rCAG binder. inhibition, % at 3 µM;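 active = inhibition above its plate's cutoff, the mean test-well inhibition plus 3 SD, cut at about 4.8% in these data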;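 also: hits displace the dye from DNA and so lower well fluorescence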
# Numbers stand for hits; . = inactive; / = not tested or not shown.
SMILES,Rev-erbA mod,NR2E3 ag-1,NR2E3 ag-2,PG9 Ab binder,rCAG binder,rCAG binder conf,dCAG dye counter
N#Cc1c(Cl)nc(N/N=C/c2ccccc2)c(Cl)c1Cl,.,.,.,.,45,.,.
COc1ccc(NS(=O)(=O)c2cc(NC(=O)C3CC3)ccc2N2CCCCC2)cc1,.,.,.,.,.,/,/
CCn1c(C)c(/C=N/Nc2nc3ccccc3s2)c2ccccc21,.,.,.,.,47,.,15
COc1ccccc1/C=N/NC(=O)c1ccccc1NS(=O)(=O)c1ccc(C)cc1,.,.,.,.,39,45,14
Cc1cccc(NC(=O)CSc2ncnc3sc4c(c23)CCCC4)c1,.,/,/,/,.,/,/
CCSc1nsc(NC(=O)Nc2cccc(OC)c2)n1,.,.,.,.,58,.,16
O=Cc1coc([B-](F)(F)F)c1,.,/,/,.,.,/,/
COc1ccc(Cc2nnc(NS(=O)(=O)c3ccc(Cl)cc3)s2)cc1OC,.,.,.,.,48.6,53.1,15.7
Cc1ccc(S(=O)(=O)N2C[C@H]3C(=O)C[C@@H](c4cccc(Cl)c4)N(S(=O)(=O)c4ccc(C)cc4)[C@H]3C[C@H]2c2ccccc2)cc1,.,.,/,.,.,/,/
COc1ccc(S(=O)(=O)NC(=O)C2(C)CCN2C(=O)Cc2ccc(-c3ccccc3)cc2)cc1 (stereo not given),.,.,/,.,45.5,43.7,15.7
CC(=O)Nc1cccc(C(=O)OCC(=O)NNC(=O)c2cccs2)c1,.,.,.,.,.,/,/
CCN(CC)C(=O)CC[C@@H]1CC[C@]2(CCCN(C(=O)C3CCCCC3)C2)O1,.,/,/,/,.,/,/
COc1ccccc1N1CSC2=C(C#N)C(c3ccc(SC)cc3)CC(=O)N2C1 (stereo not given),.,.,.,.,40.0,46.6,18.7
C[C@@H]1CC[C@]2(C(=O)O[C@@H]3O[C@H](CO)[C@@H](O)[C@H](O)[C@H]3O)CC[C@]3(C)C(=CCC4[C@@]5(C)CC[C@H](O[C@@H]6OC[C@H](O)[C@H](O[C@@H]7O[C@H](CO)[C@@H](O)[C@H](O)[C@H]7O)[C@H]6O)C(C)(C)C5CC[C@]43C)C2[C@]1(C)O (stereo not given in full),.,.,/,.,.,/,/
CC(=O)OCC(=O)Nc1ccc([N+](=O)[O-])cc1Cl,.,.,.,.,.,/,/
CCCC[C@@H]1C=C(C(=O)O)[C@H](c2ccc(C#N)cc2)N1S(=O)(=O)c1ccc(C)cc1,.,.,/,.,53,.,7.9
N#Cc1c(C(F)(F)F)cc(-c2ccco2)nc1SCc1ccccn1,.,.,.,.,37,.,5.3
CCOc1ccc2nc(SCc3ccc(CC(=O)O)cc3)c(C#N)cc2c1,.,.,.,.,60.2,55.2,20.2
O=C(N/N=C/c1c(O)n(Cc2ccco2)c(=O)[nH]c1=O)c1ccccc1,.,.,.,.,50,.,11
CC1CC(OC(=O)C(O)c2ccccc2)CC(C)(C)C1 (stereo not given),.,/,/,/,/,/,/
COc1ccc(OC)c(NC(=O)CSc2ncnc3sc(C)cc23)c1,.,.,/,.,71.6,63.8,34.5
Nc1nc2c(-c3ccc([N+](=O)[O-])cc3)nnn2c2ccccc12,.,/,/,.,.,/,/
Cc1c(N(C)S(=O)(=O)c2ccc(Cl)c(C(=O)NCC(C)(C)N3CCOCC3)c2)c(=O)n(-c2ccccc2)n1C,.,.,/,.,.,/,/
Cc1ccc(S(=O)(=O)C(C#N)c2nc3ccccc3nc2OCCO)cc1 (stereo not given),.,.,.,.,62,52,15
COc1cc(/C=C2\C(=N)N3N=C(S(C)(=O)=O)SC3=NC2=O)ccc1OS(=O)(=O)c1ccc(C)cc1,.,.,.,.,51,87,59
CCSc1nsc(NC(=O)Nc2ccccc2F)n1,.,.,.,.,.,/,/
Cc1ccc(-n2nnnc2SCc2nc3sc(C)c(C)c3c(=O)[nH]2)cc1,.,.,.,.,.,/,/
Cc1cccc(N=C2NC(=O)/C(=C/C=C/c3ccco3)S2)c1,.,.,.,.,52,43,23
O=C(NCc1ccccc1)c1c(O)c2cccc3c2n(c1=O)CCC3,.,.,.,.,.,/,/
